Data reported in ChEMBL document CHEMBL1132488, “On the bioactive conformation of NAN-190 (1) and MP3022 (2), 5-HT(1A) receptor antagonists” (J Med Chem, 1999).

Tests used:
Rattus norvegicus [1] = organism: Rattus norvegicus; test: Induction of behavioral syndrome(FT: forepaw treading) by the compound in reserpine pretreated rats at a dose of 4.; format: functional
Summary of the method: (§1)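 Male Wistar rats (260–300 g) were given reserpine 1 mg/kg sc in saline 18 h before testing. Test compound was then given alone ip as a 1% Tween 80 suspension (2 mL/kg). FBP and FT were each scored 0–3 and summed (maximum 15). n=6 per group; mean ± SEM; Newman–Keuls test.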

Rattus norvegicus [2] = organism: Rattus norvegicus; test: Effect on 8-OH-DAPT- induced behavioral syndrome(FT: forepaw treading) by the compound in reserpine pretreated rats at a dose of 4.; format: functional
Summary of the method: (§2)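 Reserpinized male Wistar rats (reserpine 1 mg/kg sc, 18 h before), groups of 6. Compound given ip in 1% Tween 80 60 min before 8-OH-DPAT 5 mg/kg sc. FBP/FT rated 0–3 at 3, 6, 9, 12 and 15 min after agonist, summed (max 15). Mean ± SEM; Newman–Keuls test; ED50 with range.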

Rattus norvegicus [3] = organism: Rattus norvegicus; test: Induction of behavioral syndrome(FBP: flat body posture) by the compound in reserpine pretreated rats at a dose of 2.; format: functional
Summary of the method: (§3)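 Male Wistar rats (260–300 g), groups of 6, given reserpine 1 mg/kg sc 18 h before test. Compounds given ip as 1% Tween 80 suspension. FBP and FT rated 0–3 in 45-s sessions every 3 min, starting 3 min after dosing. Score summed over 5 periods (max 15 per symptom). Mean ± SEM; Newman–Keuls test.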

Rattus norvegicus [4] = test: Induction of LLR(lower lip retraction) by the compound in rats at a dose of 2 mg/kg; format: functional
Summary of the method: (§4)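 Male Wistar rats, groups of 6, given compound alone ip as 1% Tween 80 suspension. Lower incisor visibility scored 0/0.5/1 at 15, 30 and 45 min after dosing, summed (max 3 per rat). Mean ± SEM versus vehicle, Newman–Keuls test; ED50 with range.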

Rattus norvegicus [5] = test: Induction of LLR(lower lip retraction) by the compound in rats at a dose of 4 mg/kg; format: functional; summary of the method: as §4
Rattus norvegicus [6] = test: Effect on 8-OH-DPAT-Induced LLR(lower lip retraction) in rats at a dose of 4 mg/kg; format: functional
Summary of the method: (§5)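 Male Wistar rats, groups of 6. Compound given ip in 1% Tween 80 45 min before 8-OH-DPAT 1 mg/kg sc. Lower incisor visibility scored 0/0.5/1 at 15, 30 and 45 min after agonist, summed (max 3). Mean ± SEM; Newman–Keuls test; ED50 with range.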

Rattus norvegicus [7] = organism: Rattus norvegicus; test: Effect on 8-OH-DAPT- induced behavioral syndrome(FBP: flat body posture) by the compound in reserpine pretreated rats at a dose of 8.; format: functional; summary of the method: as §2
Rattus norvegicus [8] = organism: Rattus norvegicus; test: Effect on 8-OH-DAPT- induced behavioral syndrome(FT: forepaw treading) by the compound in reserpine pretreated rats at a dose of 2.; format: functional
Rattus norvegicus [9] = organism: Rattus norvegicus; test: Dose Inducing behavioral syndrome(FT: forepaw treading) by the compound in reserpine pretreated rats.; format: functional; summary of the method: as §3
Rattus norvegicus [10] = organism: Rattus norvegicus; test: Induction of behavioral syndrome(FBP: flat body posture) by the compound in reserpine pretreated rats at a dose of.1; format: functional
Rattus norvegicus [11] = test: Induction of LLR(lower lip retraction) by the compound in rats at a dose of 1 mg/kg; format: functional; summary of the method: as §4
Rattus norvegicus [12] = organism: Rattus norvegicus; test: Effect on 8-OH-DAPT- induced behavioral syndrome(FT: forepaw treading) by the compound in reserpine pretreated rats at a dose of 8.; format: functional; summary of the method: as §2
Rattus norvegicus [13] = test: Effect on 8-OH-DPAT-Induced LLR(lower lip retraction) in rats at a dose of 2 mg/kg; format: functional; summary of the method: as §5
Rattus norvegicus [14] = organism: Rattus norvegicus; test: Induction of behavioral syndrome(FBP: flat body posture) by the compound in reserpine pretreated rats at a dose of 4.; format: functional; summary of the method: as §1
Rattus norvegicus [15] = organism: Rattus norvegicus; test: Induction of behavioral syndrome(FT: forepaw treading) by the compound in reserpine pretreated rats at a dose of 8.; format: functional; summary of the method: as §1
Rattus norvegicus [16] = organism: Rattus norvegicus; test: Induction of behavioral syndrome(FT: forepaw treading) by the compound in reserpine pretreated rats at a dose of.1; format: functional
Rattus norvegicus [17] = organism: Rattus norvegicus; test: Effective dose of the required to inhibit symptoms produced by 8-OH-DPAT; format: functional; summary of the method: as §2
Rattus norvegicus [18] = organism: Rattus norvegicus; test: Effect on 8-OH-DAPT- induced behavioral syndrome(FT: forepaw treading) by the compound in reserpine pretreated rats at a dose of.1; format: functional
Rattus norvegicus [19] = organism: Rattus norvegicus; test: Effect on 8-OH-DAPT- induced behavioral syndrome(FBP: flat body posture) by the compound in reserpine pretreated rats at a dose of 4.; format: functional; summary of the method: as §2
Rattus norvegicus [20] = test: Effect on 8-OH-DPAT-Induced LLR(lower lip retraction) in rats at a dose of 1 mg/kg; format: functional; summary of the method: as §5
Rattus norvegicus [21] = organism: Rattus norvegicus; test: Effect on 8-OH-DAPT- induced behavioral syndrome(FBP: flat body posture) by the compound in reserpine pretreated rats at a dose of.1; format: functional
Rattus norvegicus [22] = organism: Rattus norvegicus; test: Induction of behavioral syndrome(FBP: flat body posture) by the compound in reserpine pretreated rats at a dose of 8.; format: functional; summary of the method: as §1
Rattus norvegicus [23] = organism: Rattus norvegicus; test: Effect on 8-OH-DAPT- induced behavioral syndrome(FBP: flat body posture) by the compound in reserpine pretreated rats at a dose of 2.; format: functional
Rattus norvegicus [24] = organism: Rattus norvegicus; test: Dose inhibiting 8-OH-DPAT-induced behavioral syndrome(FBP: flat body posture) by the compound in reserpine pretreated rats.
Rattus norvegicus [25] = organism: Rattus norvegicus; test: Induction of behavioral syndrome(FT: forepaw treading) by the compound in reserpine pretreated rats at a dose of 2.; format: functional
Rattus norvegicus [26] = test: Induction of LLR(lower lip retraction) by the compound in rats at a dose of 32 mg/kg; format: functional; summary of the method: as §4
Rattus norvegicus [27] = organism: Rattus norvegicus; test: Induction of behavioral syndrome(FBP: flat body posture) by the compound in reserpine pretreated rats at a dose of 16.; format: functional; summary of the method: as §3
Rattus norvegicus [28] = test: Induction of LLR(lower lip retraction) by the compound in rats at a dose of 8 mg/kg; format: functional; summary of the method: as §4
Rattus norvegicus [29] = test: Effect on 8-OH-DPAT-Induced LLR(lower lip retraction) in rats at a dose of 16 mg/kg; format: functional; summary of the method: as §5
Rattus norvegicus [30] = organism: Rattus norvegicus; test: Induction of behavioral syndrome(FT: forepaw treading) by the compound in reserpine pretreated rats at a dose of 16.; format: functional; summary of the method: as §1
[31] = molecular target: T1, 5-hydroxytryptamine receptor 1A (Rattus norvegicus, UniProt P19327); test: Ability to displace [3H]8-OH-DPAT from 5-hydroxytryptamine 1A receptor
T1 sequence (P19327 whole entry): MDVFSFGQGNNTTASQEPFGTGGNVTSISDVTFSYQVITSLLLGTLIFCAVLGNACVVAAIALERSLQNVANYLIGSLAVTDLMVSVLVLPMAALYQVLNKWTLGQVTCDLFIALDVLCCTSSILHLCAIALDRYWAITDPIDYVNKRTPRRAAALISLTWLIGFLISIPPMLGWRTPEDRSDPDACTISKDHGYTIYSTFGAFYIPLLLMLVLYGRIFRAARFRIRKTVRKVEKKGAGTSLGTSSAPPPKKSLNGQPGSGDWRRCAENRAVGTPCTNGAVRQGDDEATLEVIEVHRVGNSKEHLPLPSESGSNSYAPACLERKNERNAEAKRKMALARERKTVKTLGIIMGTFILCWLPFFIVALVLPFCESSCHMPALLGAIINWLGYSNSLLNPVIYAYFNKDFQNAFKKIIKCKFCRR
Summary of the method: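 Rat hippocampal membranes, [3H]8-OH-DPAT radioligand. Ki from at least three competition experiments, each with 10–14 drug concentrations run in triplicate. Ki calculated with the Cheng–Prusoff equation.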

Rattus norvegicus [32] = organism: Rattus norvegicus; test: Effect on 8-OH-DAPT- induced behavioral syndrome(FBP: flat body posture) by the compound in reserpine pretreated rats at a dose of 16.; format: functional; summary of the method: as §2
Rattus norvegicus [33] = test: Effect on 8-OH-DPAT-Induced LLR(lower lip retraction) in rats at a dose of 8 mg/kg; format: functional; summary of the method: as §5
Rattus norvegicus [34] = test: Induction of LLR(lower lip retraction) by the compound in rats at a dose of 16 mg/kg; format: functional; summary of the method: as §4
Rattus norvegicus [35] = test: Effect on 8-OH-DPAT-Induced LLR(lower lip retraction) in rats at a dose of 32 mg/kg; format: functional; summary of the method: as §5
Rattus norvegicus [36] = organism: Rattus norvegicus; test: Effect on 8-OH-DAPT- induced behavioral syndrome(FT: forepaw treading) by the compound in reserpine pretreated rats at a dose of 16.; format: functional; summary of the method: as §2

**Q.** How did the FT mean score (Rattus norvegicus [1]) turn out when COc1ccccc1N1CCN(CCCCN2C(=O)c3ccccc3C2=O)CC1 [NAN-190] was run?
**A.** 0.2

**Q.** What about the FT mean score (Rattus norvegicus [2]) of the same molecule?
**A.** 6.2

**Q.** What about the FBP mean score (Rattus norvegicus [3]) of the same molecule?
**A.** 0.2

**Q.** And the LLR score (Rattus norvegicus [4])?
**A.** 0.1

**Q.** And the LLR score (Rattus norvegicus [5])?
**A.** 0.1

**Q.** What about the LLR score (Rattus norvegicus [6]) of the same molecule?
**A.** 0.6

**Q.** What about the FBP mean score (Rattus norvegicus [7]) of the same molecule?
**A.** 2.3

**Q.** And the FT mean score (Rattus norvegicus [8])?
**A.** 5.7

**Q.** And the ED50 (Rattus norvegicus [9])?
**A.** 2.5 mg/kg

**Q.** What about the FBP mean score (Rattus norvegicus [10]) of the same molecule?
**A.** 0.1

**Q.** What about the LLR score (Rattus norvegicus [11]) of the same molecule?
**A.** 0.1

**Q.** What about the FT mean score (Rattus norvegicus [12]) of the same molecule?
**A.** 1.8

**Q.** And the LLR score (Rattus norvegicus [13])?
**A.** 1.4

**Q.** What about the FBP mean score (Rattus norvegicus [14]) of the same molecule?
**A.** 0.1

**Q.** And the FT mean score (Rattus norvegicus [15])?
**A.** 0.1

**Q.** What about the FT mean score (Rattus norvegicus [16]) of the same molecule?
**A.** 0.1

**Q.** And the ED50 (Rattus norvegicus [17])?
**A.** 1.7 mg/kg

**Q.** What about the FT mean score (Rattus norvegicus [18]) of the same molecule?
**A.** 10.8

**Q.** And the FBP mean score (Rattus norvegicus [19])?
**A.** 2.3

**Q.** And the LLR score (Rattus norvegicus [20])?
**A.** 1.7

**Q.** What about the FBP mean score (Rattus norvegicus [21]) of the same molecule?
**A.** 12.4

**Q.** And the FBP mean score (Rattus norvegicus [22])?
**A.** 0.2

**Q.** And the FBP mean score (Rattus norvegicus [23])?
**A.** 6

**Q.** And the ED50 (Rattus norvegicus [24])?
**A.** 2 mg/kg

**Q.** And the FT mean score (Rattus norvegicus [25])?
**A.** 0.2

**Q.** With COc1ccccc1N1CCN(C2CCC(N3C(=O)[C@H]4CCCC[C@H]4C3=O)CC2)CC1 (some centres not stated) as the molecule, how does the FT mean score (Rattus norvegicus [1]) read?
**A.** 0.2

**Q.** What about the LLR score (Rattus norvegicus [26]) of the same molecule?
**A.** 0.3

**Q.** What about the FBP mean score (Rattus norvegicus [27]) of the same molecule?
**A.** 0.1

**Q.** And the FT mean score (Rattus norvegicus [2])?
**A.** 9.2

**Q.** And the LLR score (Rattus norvegicus [28])?
**A.** 0.2

**Q.** And the LLR score (Rattus norvegicus [29])?
**A.** 1.6

**Q.** And the FBP mean score (Rattus norvegicus [7])?
**A.** 9.8

**Q.** And the FT mean score (Rattus norvegicus [30])?
**A.** 0.1

**Q.** And the ED50 (Rattus norvegicus [9])?
**A.** 7.3 mg/kg

**Q.** And the Ki [31]?
**A.** 0.072 µM

**Q.** What about the FBP mean score (Rattus norvegicus [32]) of the same molecule?
**A.** 3.2

**Q.** And the FT mean score (Rattus norvegicus [12])?
**A.** 5.4

**Q.** What about the LLR score (Rattus norvegicus [33]) of the same molecule?
**A.** 2.3

**Q.** What about the LLR score (Rattus norvegicus [34]) of the same molecule?
**A.** 0.3

**Q.** What about the LLR score (Rattus norvegicus [35]) of the same molecule?
**A.** 1.1

**Q.** What about the FBP mean score (Rattus norvegicus [14]) of the same molecule?
**A.** 0.2

**Q.** What about the FT mean score (Rattus norvegicus [15]) of the same molecule?
**A.** 0.2

**Q.** And the ED50 (Rattus norvegicus [17])?
**A.** 20 mg/kg

**Q.** What about the FBP mean score (Rattus norvegicus [19]) of the same molecule?
**A.** 11.6

**Q.** What about the FBP mean score (Rattus norvegicus [22]) of the same molecule?
**A.** 0.1

**Q.** And the ED50 (Rattus norvegicus [24])?
**A.** 11 mg/kg

**Q.** And the FT mean score (Rattus norvegicus [36])?
**A.** 2
